Published values from different studies.
Compare with care: the assays were run in different laboratories.
EP300: Histone acetyltransferase p300 (EP300, Homo sapiens, UniProt Q09472)

SMILES | target | assay | conditions | measurement | value
Nc1ncnc2occ(-c3ccc(NC(=O)Nc4cc(C(F)(F)F)ccc4F)cc3)c12 | Tyrosine-protein kinase ABL1, phosphorylated (ABL1, Homo sapiens, UniProt P00519, F317L) | cell-free assay, inhibitor | 20 µM | remaining signal | 9.2%
COc1cc(-c2cc(-c3ccc(N4CCNCC4)cc3)cnc2N)cc(OC)c1OC | Tyrosine-protein kinase ABL1 (ABL1, Homo sapiens, UniProt P00519, Y253F) | enzyme activity, inhibitor | 1 µM | inhibition | 95%
Cc1cc(O)c(C=O)c2c1C(=O)Oc1c(C)c(O)c3c(c1O2)C(O)OC3=O (stereo not drawn) | N-lysine methyltransferase KMT5A (KMT5A, Homo sapiens, UniProt Q9NQR1) | cell-free assay | 10 µM | inhibition | -14%
Oc1ccc(-c2nc(-c3ccncc3)c(-c3ccc(F)cc3)[nH]2)cc1 | EP300 | thermal stability, DSF | 10 µM | ΔTm | 0.33 °C
Oc1cccc(Nc2nc(-c3ccc(F)cc3F)cs2)c1 | Cholecystokinin receptor type A (CCKAR, Homo sapiens, UniProt P32238) | cell-free assay | 10 µM | inhibition | 76%
Cc1ccc(C(=O)Nc2ccc(CN3CCN(C)CC3)c(C(F)(F)F)c2)cc1C#Cc1cnc2cccnn12 | Serine/threonine-protein kinase Nek10 (NEK10, Homo sapiens, UniProt Q6ZWH5) | enzyme activity, inhibitor | 23.5 nM | remaining activity | 100%
Cc1ccc(Nc2nccc(N(C)c3ccc4c(C)n(C)nc4c3)n2)cc1S(N)(=O)=O | cAMP-dependent protein kinase catalytic subunit alpha (PRKACA, Bos taurus, UniProt P00517) | enzyme activity, inhibitor | 10 µM | inhibition | -19%
C[S+]([O-])c1ccc(-c2nc(-c3ccncc3)c(-c3ccc(F)cc3)[nH]2)cc1 (stereo not drawn) | EP300 | thermal stability, DSF | 10 µM | ΔTm | 0.35 °C
CN(C)C1CCN(CC#Cc2nn(C3CCCC3)c3nc(NCc4ccccc4)ncc23)C1 (stereo not drawn) | Tyrosine-protein kinase ITK/TSK (ITK, Homo sapiens, UniProt Q08881) | enzyme activity, inhibitor, FRET | 1 µM | inhibition | 5%
Cc1cnc(NC2CCOCC2)nc1-n1cnc(C(=O)NC(CN)c2cc(F)cc(Cl)c2)c1 (stereo not drawn) | Tyrosine-protein kinase ABL1 (ABL1, Homo sapiens, UniProt P00519, M351T) | enzyme activity, inhibitor, radiometric | 1 µM | remaining activity | 95%
c1ccc([C@H]2O[C@H]2c2ccccc2)cc1 | Epoxide hydrolase 1 (EPHX1, Homo sapiens, UniProt P07099) | enzyme activity, substrate | pH 9 | Km | 141 µM
Cc1cc(NC(=O)c2cccc3cc(-c4cccc5[nH]nc(N)c45)ccc23)ccc1F | Tyrosine-protein kinase ABL1 (ABL1, Homo sapiens, UniProt P00519) | enzyme activity, inhibitor | 0.1 µM | activity vs control | 85%
